Molecular target: Neuraminidase (Influenza A virus) (UniProt B4URF0)
Experiment: Inhibition of oseltamivir-resistant Influenza Virus A/342/0 (H1N1) neuraminidase at 52.5 uM
Summary of the method: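 Human oseltamivir-resistant H1N1 NA tested at a single 52.5 μM concentration in the NA-Star chemiluminescent assay. Compound and virus dilution were held 20 min at 37 C, then substrate (1:500) was added for 30 min at room temperature. Value given as percent inhibition relative to six untreated virus controls.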

Sequence of Neuraminidase (Influenza A virus) (B4URF0 as listed by the source): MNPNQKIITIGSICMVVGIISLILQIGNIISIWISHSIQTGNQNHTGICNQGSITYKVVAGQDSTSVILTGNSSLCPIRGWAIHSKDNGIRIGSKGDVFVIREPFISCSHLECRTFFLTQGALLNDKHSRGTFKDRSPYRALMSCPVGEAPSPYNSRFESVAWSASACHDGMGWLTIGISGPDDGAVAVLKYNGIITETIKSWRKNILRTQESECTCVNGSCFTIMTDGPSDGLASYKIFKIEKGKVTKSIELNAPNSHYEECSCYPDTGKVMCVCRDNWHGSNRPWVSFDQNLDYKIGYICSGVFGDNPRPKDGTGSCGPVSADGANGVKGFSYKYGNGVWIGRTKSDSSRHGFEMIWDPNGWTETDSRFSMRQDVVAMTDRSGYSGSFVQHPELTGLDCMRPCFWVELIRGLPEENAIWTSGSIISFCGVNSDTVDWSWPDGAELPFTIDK

Work on O=C(CCc1ccccc1)C[C@@H]1C[C@@H](c2ccccc2)c2c(cc(/C=C/c3ccccc3)oc2=O)O1 [KATSUMADAIN A] yielded an inhibition of 45.9%.

From ChEMBL document CHEMBL1154750 (J Med Chem, 2010)
